rCAG RNA binder = binds r(CAG) RNA repeats | AID 651821 | 1.3% of 370,000 active | r(CAG) RNA repeat, TO-PRO-1 dye displacement fluorescence | inhibition, % at 3 µM;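 active means inhibition above the plate cutoff, the mean of all test compounds on that plate plus 3 SD, cut at about 35% in these data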;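 further: 0% = DMSO alone and 100% = 100 µM mitoxantrone as full dye displacement; higher means more dye released from RNA so lower well fluorescence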
LEDGF integ inh = blocks HIV-1 LEDGF/p75-dependent DNA integration; TR-FRET IN-LEDGF/p75 DNA integration, Eu/Cy5; 0.64% of 370,000 active; inhibition, % at 3.7 µM;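 active means inhibition above the screen-wide mean plus 3 SD, cut at about 13% in these data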;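 further: signal is the Cy5 over europium emission ratio at 671 and 618 nm; 0% = plate median of compound wells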
ATG4B inhibitor = inhibitors of human ATG4B cysteine protease. Q9Y4P1. ATG4B cleavage of LC3-PLA2, NBD-HPC fluorescence, 1 h. inhibition, % at 8.33 µM. 0.51% of 340,000 active; in the data active means inhibition above about 40%
Target sequence (Q9Y4P1 whole entry, looked up): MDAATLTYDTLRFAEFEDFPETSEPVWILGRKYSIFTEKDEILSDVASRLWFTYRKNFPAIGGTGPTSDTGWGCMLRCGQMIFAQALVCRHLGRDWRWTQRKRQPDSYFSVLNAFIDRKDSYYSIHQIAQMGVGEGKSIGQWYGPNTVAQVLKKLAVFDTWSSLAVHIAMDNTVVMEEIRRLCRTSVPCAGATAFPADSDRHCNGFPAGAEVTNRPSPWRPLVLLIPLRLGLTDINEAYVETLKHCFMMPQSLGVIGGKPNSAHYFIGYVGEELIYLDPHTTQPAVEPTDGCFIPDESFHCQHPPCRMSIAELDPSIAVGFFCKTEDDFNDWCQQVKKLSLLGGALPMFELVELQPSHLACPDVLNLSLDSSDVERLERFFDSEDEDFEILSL
MBD2 DNA inh = inhibitors of human MBD2 binding to methylated oligonucleotide | Q9UBB5 | TR-FRET | inhibition, % at 4.4 µM | 0.31% of 370,000 active | AID 686964; in the data active means inhibition above about 13%
CSN deneddyl inh = inhibitors of human CSN-mediated cullin deneddylation; Q92905; Purified CSN, SCF-Nedd8-OG deneddylation, fluorescence polarization; inhibition, % at 12.5 µM; 0.38% of 360,000 active;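 active means pattern-corrected inhibition above about 35%, with an unprinted fluorescence ratio check between 0.5 and 1.5, limit read from the data, passing the limit was not always enough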;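 further: 0% = enzyme with substrate and 100% = substrate without enzyme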
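Detection – fluorescence polarization · System – HEK293T-derived human Csn5 enzyme · Controls – substrate-only high control, full reaction low control · Timing – 90 min, room temperature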
UHRF1 binding = human UHRF1 methylated DNA binding inhibitors; Q96T88; UHRF1 binding to methylated oligo, TR-FRET; inhibition, % at 4.4 µM; 0.75% of 370,000 active; in the data active means inhibition above about 21%;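 further: UHRF1 SRA domain binding a hemimethylated CpG hairpin DNA probe; 0% = median of test compound wells and 100% = reference inhibitor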
rCAG bind conf = r(CAG) RNA repeat binding, confirmation. AID 652065. inhibition, % at 3 µM. shares compounds with rCAG RNA binder. TO-PRO-1 dye displacement fluorescence. 70% of 4,300 active;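 active means inhibition above a per-plate cutoff, the mean inhibition of sample wells plus 3 SD, cut at about 35% in these data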;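 further: loss of TO-PRO-1 fluorescence as compound displaces dye from 1x1 AA loop RNA; 0% = DMSO only wells and 100% = 100 µM mitoxantrone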
dCAG dye counter = disrupts DNA CAG TO-PRO-1 complex, flagging rCAG hits; inhibition, % at 3 µM; AID 652068; shares compounds with rCAG RNA binder; 94% of 4,300 active; d(CAG) DNA oligo TO-PRO-1 dye displacement, fluorescence;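 active means inhibition above its plate's cutoff, the mean test-well inhibition plus 3 SD, cut at about 4.8% in these data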;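 further: 0% = DNA dye mix with DMSO and 100% = 100 µM mitoxantrone; hits displace the dye from DNA and so lower well fluorescence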
dCAG dye DR = counter-screen for rCAG binders: inhibitors of DNA CAG TO-PRO-1 complex | shares compounds with rCAG RNA binder | DNA CAG/GTC duplex TO-PRO-1 dye displacement fluorescence | IC50, µM | 20% of 250 active | AID 686960; in the data active means IC50 below about 10 µM
* hit, by the source's call; i = inactive; . = no result given. An excerpt weighted towards active compounds, which were near 3.1% of everything screened.

SMILES | rCAG RNA binder | LEDGF integ inh | ATG4B inhibitor | MBD2 DNA inh | CSN deneddyl inh | UHRF1 binding | rCAG bind conf | dCAG dye counter | others
COc1ccccc1NC(=O)c1ccc(NS(=O)(=O)c2ccc(F)c(Cl)c2)cc1 | 44* | 4 | 9 | -6 | -9 | -3 | 54* | 14*
O=C(O)c1[nH]c2ccc(Br)cc2c1CCN1C(=O)c2cccc([N+](=O)[O-])c2C1=O | 64* | -4 | -4 | 4 | 0 | 2 | 42* | 13*
COc1ccc(S[C@]2(C(=O)N3CCOCC3)CC(=O)N(c3ccc(OC)cc3)[C@@H]2c2ccc(OC)cc2)cc1 | 6 | 7 | . | -1 | . | 4 | . | .
O=C(NCCCc1ccccc1)OC1CC2CC1[C@H]1CCCCN1[C@H]2Cc1ccccc1 (stereo partly specified) | 2 | 2 | . | -2 | . | 2 | . | .
CCOC(=O)c1c(NC(=O)C2C3C=CC(C3)C2C(=O)O)sc2c1CC(C)CC2 (stereo unspecified) | 48* | -2 | 0 | 4 | -8 | 0 | 54* | 14*
COc1cccc(/C=C2\SC(=S)NC2=O)c1OS(=O)(=O)c1ccc(NC(C)=O)cc1 | 69* | 2 | -13 | -1 | 2 | 4 | 32 | 9.3*
CCOC(=O)COc1ccc(Br)cc1/C=C\c1[nH]c(=O)[nH]c(=O)c1[N+](=O)[O-] | 84* | -4 | -2 | 1 | 29 | 6 | 43* | 10*
O=C(CN(Cc1ccccc1)S(=O)(=O)c1ccc(Br)cc1)N/N=C/c1ccccc1C(=O)O | 51* | 0 | -5 | 1 | 1 | 3 | 57* | 15*
CC(C)=CCC/C(C)=C/Cc1c(O)ccc(C(=O)/C=C/c2ccc(O)cc2)c1O | 68* | 0 | 12 | 1 | 3 | -2 | 39* | 24*
O=C(O)c1ccc(N/N=C/c2cn(Cc3ccc(F)cc3)c3ccccc23)cc1 | 81* | 9 | 14 | -1 | 3 | 2 | 75* | 35*
CN(C)S(=O)(=O)c1ccc(C(=O)Nc2cc3c(cc2C(=O)O)OCCCO3)cc1 | 59* | 3 | -1 | 2 | 2 | 6 | 29 | 5.1*
N#C/C(=C\c1ccccc1OCc1ccc(C(=O)O)cc1)c1ccccc1 | 35* | -1 | 28 | -2 | 3 | -1 | 30 | 5.3*
O=C(NC1CCCCN(Cc2cccc(C(F)(F)F)c2)C1=O)C1C2CC3CC(C2)CC1C3 (stereo unspecified) | 2 | 0 | . | -3 | . | 1 | . | .
O=C(CCN1C(=O)S/C(=C\c2ccccc2)C1=O)Nc1ccc(S(=O)(=O)Nc2nccs2)cc1 | 77* | 3 | -7 | 4 | 0 | -2 | 74* | 39*
Cc1ccccc1CNC(=O)C1CCC(CNS(=O)(=O)c2cccc3cccnc23)CC1 (stereo unspecified) | 2 | 1 | . | -3 | . | -1 | . | .
CCOC(=O)C1(C(=O)OCC)Cc2c([nH]c3ccccc23)[C@]2(N1)C(=O)N(C)c1ccc(Br)cc12 | 3 | 4 | . | -8 | . | 0 | . | .
CN(C)C(=S)Nc1cccc(-c2n[nH]c(=S)o2)c1 | 1 | -5 | 8 | -1 | -1 | -2 | . | .
COC(=O)c1sc(S(=O)(=O)N2CCCCC2)c(C(=O)OC)c1C | -6 | 2 | 5 | 0 | -3 | -2 | . | .
Cc1nc(C(=O)NCCO)cc2c1[nH]c1ccccc12 | 2 | 7 | -8 | -7 | -5 | -2 | . | .
CCOc1ccc(-c2nc(CSCC(=O)NC3CCC3)c(C)o2)cc1 | . | -1 | . | -2 | . | -1 | . | .
Cc1ccc(C)c(N2CCN(c3ccc4cc(S(=O)(=O)N5CCCCC5)ccc4n3)CC2)c1 | 1 | 0 | 3 | 2 | 1 | 19 | . | .
Cc1ccccc1S(=O)(=O)NC(=O)C1(C)CCN1C(=O)C1(c2ccc(Cl)cc2)CCC1 (stereo unspecified) | 48* | 6 | . | -1 | 0 | -3 | 37* | 8.8*
CCOc1ccc(-n2c(=S)sc3c(=O)[nH]c(SCC(=O)C(C)(C)C)nc32)cc1 | 37* | -1 | -7 | -2 | 6 | -1 | 66* | 30*
O=C1OC(c2cccs2)=N/C1=C\c1ccc(-c2ccccc2Cl)o1 | 40* | 5 | 23 | -4 | 23 | -1 | 37* | 16*
CCOc1ccc(N2C(=O)CC(Sc3nc(-c4cccs4)cc(C(F)(F)F)c3C#N)C2=O)cc1 (stereo unspecified) | 54* | -1 | -1 | -2 | 7 | -2 | 19 | 13*
SMILES | rCAG RNA binder | LEDGF integ inh | ATG4B inhibitor | MBD2 DNA inh | CSN deneddyl inh | UHRF1 binding | rCAG bind conf | dCAG dye counter | others
O=C(O)c1cccc(N/N=C/c2cc(Br)cc(Br)c2O)c1 | 95* | 2 | 22 | -4 | -5 | 2 | 83* | 48*
COc1ccc(Cl)cc1NC(=O)CSc1nc(-c2ccccc2)cc(=O)[nH]1 | 43* | 4 | 2 | 3 | -3 | 2 | 68* | 30*
CCCCCCCCN1C(=O)[C@@H](CC(=O)NCCCOC)C[C@@]2(C(=O)OC)C1=C[C@H](COCc1ccccc1)O[C@@H]2C | 5 | -3 | . | 2 | . | 0 | . | .
COc1cc(/C=N/NC(=O)C(Cc2c[nH]c3ccccc23)NC(=O)OCC(C)C)cc([N+](=O)[O-])c1O (stereo unspecified) | 57* | 1 | 0 | -6 | -1 | 1 | 69* | 25*
CC(=O)c1cccc(NC(=O)CN(C2CCCCC2)S(C)(=O)=O)c1 | -5 | -1 | 6 | 0 | 3 | 1 | . | .
O=C(c1ccc2c(c1)[nH]c(=S)n1c3ccccc3nc21)N1CCN(c2cccc(Cl)c2)CC1 | 8 | 1 | 1 | 2 | -3 | 0 | . | .
O=C(CCCn1c(=S)[nH]c2cc3c(cc2c1=O)OCO3)N1CCN(c2ccccc2)CC1 | 0 | -1 | 38 | -2 | 3 | 1 | . | .
O=C(NCC(c1cccs1)N1CCOCC1)c1ccccc1NS(=O)(=O)c1cc([N+](=O)[O-])ccc1Cl (stereo unspecified) | 42* | 1 | -10 | -4 | 0 | -1 | 40* | 11*
CCOC(=O)[C@]12CCCCC/C=C\1N(CCc1ccc(Cl)cc1)C(=O)[C@H]2CC(=O)N1CCN(C(=O)c2ccco2)CC1 | 6 | -1 | . | 0 | . | 1 | . | .
CC(=O)c1ccc(NC(=O)CN2C(=O)/C(=C/C=C/c3ccccc3)SC2=S)cc1 | 38* | 3 | 2 | 2 | 32 | 6 | 22 | 15*
Cc1ccc(/C=C2\SC(=S)N(C3CCS(=O)(=O)C3)C2=O)cc1 (stereo unspecified) | 2 | -5 | 0 | 8 | 0 | 5 | . | .

Bioassay records from PubChem.
